The source of these data is ChEMBL document CHEMBL4433211, “Discovery of the First-in-Class GSK-3β/HDAC Dual Inhibitor as Disease-Modifying Agent To Combat Alzheimer's Disease” (ACS Med Chem Lett, 2019).

Activity calls are given as the source filed them. The rule behind the calls is not given here.

The target in data set [1] is T1, Glycogen synthase kinase-3 beta (Homo sapiens, UniProt P49841). The data set can be described thus: Inhibition of human recombinant GSK3beta using GSM as substrate incubated for 30 mins by luminescence based assay.
Target sequence in this assay (P49841 whole entry): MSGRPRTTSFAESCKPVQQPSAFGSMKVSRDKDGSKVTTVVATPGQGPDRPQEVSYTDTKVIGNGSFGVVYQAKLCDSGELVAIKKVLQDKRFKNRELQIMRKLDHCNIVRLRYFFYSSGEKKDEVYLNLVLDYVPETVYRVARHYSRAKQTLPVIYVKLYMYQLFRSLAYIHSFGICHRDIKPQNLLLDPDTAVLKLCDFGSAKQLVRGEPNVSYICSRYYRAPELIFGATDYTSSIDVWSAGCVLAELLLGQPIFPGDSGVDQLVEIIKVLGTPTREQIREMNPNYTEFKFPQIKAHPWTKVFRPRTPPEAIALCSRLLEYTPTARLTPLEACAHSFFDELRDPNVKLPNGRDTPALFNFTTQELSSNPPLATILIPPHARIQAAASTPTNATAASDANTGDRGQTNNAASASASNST
In data set [2] the target is T2, Histone deacetylase 1 (Homo sapiens, UniProt Q13547). The data set is described as follows: Inhibition of human recombinant his tagged HDAC1 expressed in baculovirus infected […] insect cells using tertbutyloxycarbonyl (Boc)-(Ac)-Lys-7-amino-4-methylcoumarin as substrate incubated for 1 hr by fluorescence based assay.
T2 sequence (Q13547 whole entry): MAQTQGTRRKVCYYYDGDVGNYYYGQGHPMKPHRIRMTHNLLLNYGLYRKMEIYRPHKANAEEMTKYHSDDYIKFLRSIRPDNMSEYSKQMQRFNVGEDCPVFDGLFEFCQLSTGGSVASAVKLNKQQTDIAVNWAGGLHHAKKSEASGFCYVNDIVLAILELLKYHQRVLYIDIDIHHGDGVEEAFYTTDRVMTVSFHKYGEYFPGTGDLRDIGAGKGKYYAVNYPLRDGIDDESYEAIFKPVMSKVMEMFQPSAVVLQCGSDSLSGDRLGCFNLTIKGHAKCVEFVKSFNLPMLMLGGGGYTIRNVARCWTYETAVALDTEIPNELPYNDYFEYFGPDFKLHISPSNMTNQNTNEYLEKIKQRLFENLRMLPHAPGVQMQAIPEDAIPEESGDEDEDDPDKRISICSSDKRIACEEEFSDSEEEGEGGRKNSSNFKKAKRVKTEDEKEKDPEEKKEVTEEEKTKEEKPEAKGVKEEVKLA
Data set [3] deals with T3, Protein deacetylase HDAC6 (Homo sapiens, UniProt Q9UBN7).
T3 sequence (Q9UBN7 whole entry): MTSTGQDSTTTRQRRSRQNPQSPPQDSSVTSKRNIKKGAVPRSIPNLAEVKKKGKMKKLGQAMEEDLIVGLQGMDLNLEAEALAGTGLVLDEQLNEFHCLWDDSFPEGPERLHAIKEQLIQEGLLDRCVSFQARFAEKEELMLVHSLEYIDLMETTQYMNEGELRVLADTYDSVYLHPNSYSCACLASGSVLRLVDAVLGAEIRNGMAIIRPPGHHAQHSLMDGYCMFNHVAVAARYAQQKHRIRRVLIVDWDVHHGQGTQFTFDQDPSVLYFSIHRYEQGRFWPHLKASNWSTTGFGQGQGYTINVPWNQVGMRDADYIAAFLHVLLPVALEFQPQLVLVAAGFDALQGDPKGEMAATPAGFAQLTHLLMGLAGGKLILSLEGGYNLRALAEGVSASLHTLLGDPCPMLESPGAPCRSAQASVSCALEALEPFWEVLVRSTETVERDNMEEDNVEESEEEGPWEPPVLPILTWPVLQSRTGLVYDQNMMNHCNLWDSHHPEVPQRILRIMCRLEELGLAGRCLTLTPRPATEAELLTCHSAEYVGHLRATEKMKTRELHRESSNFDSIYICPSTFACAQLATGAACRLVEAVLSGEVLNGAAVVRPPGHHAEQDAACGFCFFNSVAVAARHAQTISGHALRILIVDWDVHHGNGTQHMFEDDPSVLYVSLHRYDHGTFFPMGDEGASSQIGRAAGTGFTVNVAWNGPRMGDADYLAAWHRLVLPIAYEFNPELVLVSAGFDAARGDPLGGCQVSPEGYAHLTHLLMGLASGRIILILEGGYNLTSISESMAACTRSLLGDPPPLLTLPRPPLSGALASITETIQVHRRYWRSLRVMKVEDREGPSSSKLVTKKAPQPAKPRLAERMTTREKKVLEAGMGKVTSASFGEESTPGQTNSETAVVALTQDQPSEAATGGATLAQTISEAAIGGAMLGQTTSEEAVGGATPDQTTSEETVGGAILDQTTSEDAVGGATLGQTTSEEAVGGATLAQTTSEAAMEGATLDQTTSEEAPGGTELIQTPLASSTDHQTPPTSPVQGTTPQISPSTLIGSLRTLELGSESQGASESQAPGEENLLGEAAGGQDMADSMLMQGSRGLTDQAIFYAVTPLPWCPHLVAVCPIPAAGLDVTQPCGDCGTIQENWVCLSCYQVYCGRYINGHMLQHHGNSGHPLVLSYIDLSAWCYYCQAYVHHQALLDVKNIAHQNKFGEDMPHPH
The data set can be described thus: Inhibition of human recombinant his tagged HDAC6 expressed in baculovirus infected […] insect cells using batcp as substrate incubated for 1 hr by fluorescence based assay.

For data set [4], the target named is T1, Glycogen synthase kinase-3 beta. The data set is described as follows: Inhibition of human recombinant GSK3beta up to 50 uM using GSM as substrate incubated for 30 mins by luminescence based assay.
Target sequence in this assay (P49841 whole entry, looked up): as the sequence (P49841 whole entry) above
For data set [5] the target is unchanged. The data set is described as follows: Inhibition of GSK3beta in human SH-SY5Y cells assessed as reduction in copper-induced tau hyperphosphorylation at 10 uM preincubated for 1 hr followed by copper addition and measured after 26 hrs by ELISA. The format is cell-based. Particulars: in the assay text read “16 hrs” for “26 hrs”. The gist of the method: (§1)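 Differentiated SH-SY5Y cells pretreated 1 h with test agent (LiCl 10 mM reference; compounds 10 μM), then copper 400 μM for 16 h; cells scraped, phospho-tau quantified by immunoenzymatic assay at 450 nm; mean ± SEM.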
For orientation: An ELISA detects its analyte on a solid surface through an enzyme-linked reagent.
Target sequence in this assay (P49841 whole entry, looked up): as the sequence (P49841 whole entry) above

For data set [6], the system named is SH-SY5Y. The data set can be described thus: Cytotoxicity against human SH-SY5Y cells at 10 uM incubated for 24 hrs by MTS assay. Type of data set: cell-based. The gist of the method: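 SH-SY5Y cells exposed to test compound for 24 h at 37 °C; viability read by MTS assay and expressed as % of untreated control.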
(Tetrazolium assays rely on reduction of a dye to a coloured formazan, in cell work by metabolically active cells.)

Data set [7] relates to SH-SY5Y. The data set is described as follows: Induction of neurogenesis in human SH-SY5Y cells assessed as upregulation of GAP43 mRNA at 1 uM incubated for 24 hrs by RT-PCR analysis. Type of data set: functional, cell-based. The gist of the method:
(§2)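 SH-SY5Y cells treated 24 h (10 μM, or 1 μM for one parent compound; retinoic acid positive control); GAP43, N-myc and MAP-2 mRNA measured by RT-PCR, expressed as fold of control.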

Data set [8] has as its system SH-SY5Y. The data set is described as follows: Induction of neurogenesis in human SH-SY5Y cells assessed as upregulation of MAP-2 mRNA at 1 uM incubated for 24 hrs by RT-PCR analysis. Type of data set: functional, cell-based. A digest of the protocol: as §2
In data set [9] the test system is SH-SY5Y. The data set can be described thus: Induction of neurogenesis in human SH-SY5Y cells assessed as upregulation of N-myc mRNA at 1 uM incubated for 24 hrs by RT-PCR analysis. The format is functional, cell-based. The gist of the method:
as §2

For data set [10], the system named is Microglia. The data set is described as follows: Immunomodulatory activity in LPS treated Wistar rat primary microglial cells assessed as decrease in NOS2 expression level at 5 to 50 uM incubated for 24 hrs by western blot analysis. Type of data set: functional, cell-based. A digest of the protocol: (§3)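 Primary microglial cells treated 24 h with LPS in presence or absence of test compound; NOS2, MRC1 and TREM2 protein assessed by Western blot, normalized to GAPDH.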

Data set [11] deals with Microglia. The data set is described as follows: Immunomodulatory activity in LPS treated Wistar rat primary microglial cells assessed as decrease in MRC1 expression level at 5 to 50 uM incubated for 24 hrs by western blot analysis. Type of data set: functional, cell-based. A digest of the protocol: as §3
The subject of data set [12] is Microglia. The data set is described as follows: Immunomodulatory activity in LPS treated Wistar rat primary microglial cells assessed as effect on TREM2 expression level at 5 to 50 uM incubated for 24 hrs by western blot analysis. The format is functional, cell-based. The gist of the method: as §3
(In general: In western blotting, separated proteins are transferred to a membrane and probed.)

Data set [13] deals with T1, Glycogen synthase kinase-3 beta. The data set is described as follows: Inhibition of GSK3beta in human SH-SY5Y cells assessed as reduction in copper-induced tau hyperphosphorylation at 10 mM preincubated for 1 hr followed by copper addition and measured after 26 hrs by ELISA. Particulars: in the assay text read “16 hrs” for “26 hrs”. The format is cell-based. A digest of the protocol: as §1
Target sequence in this assay (P49841 whole entry, looked up): as the sequence (P49841 whole entry) above

Data set [14] deals with T2, Histone deacetylase 1. The data set is described as follows: Inhibition of human recombinant his tagged HDAC1 expressed in baculovirus infected […] insect cells up to 30 uM using tertbutyloxycarbonyl (Boc)-(Ac)-Lys-7-amino-4-methylcoumarin as substrate incubated for 1 hr by fluorescence based assay.
Data set [15] has as its target T4, Protein deacetylase HDAC6 (Homo sapiens) (UniProt Q9UBN7).
T4 sequence (whole entry): T3 sequence (Q9UBN7 whole entry)
The data set can be described thus: Inhibition of human recombinant his tagged HDAC6 expressed in baculovirus infected […] insect cells up to 30 uM using batcp as substrate incubated for 1 hr by fluorescence based assay.

Data set [16] deals with SH-SY5Y. The data set can be described thus: Induction of neurogenesis in human SH-SY5Y cells assessed as upregulation of GAP43 mRNA at 10 uM incubated for 24 hrs by RT-PCR analysis. Type of data set: functional, cell-based. The gist of the method: as §2
Data set [17] deals with SH-SY5Y. The data set is described as follows: Induction of neurogenesis in human SH-SY5Y cells assessed as upregulation of N-myc mRNA at 10 uM incubated for 24 hrs by RT-PCR analysis. Type of data set: functional, cell-based. A digest of the protocol:
as §2

Data set [18] concerns SH-SY5Y. The data set can be described thus: Induction of neurogenesis in human SH-SY5Y cells assessed as upregulation of MAP-2 mRNA at 10 uM incubated for 24 hrs by RT-PCR analysis. Type of data set: functional, cell-based. A digest of the protocol:
as §2

The test system of data set [19] is SH-SY5Y. The data set is described as follows: Induction of neurogenesis in human SH-SY5Y cells assessed as stimulation of neurite outgrowth at 10 uM incubated for 72 hrs by phase contrast microscopic analysis. Type of data set: functional, cell-based. The gist of the method: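 SH-SY5Y cells treated 72 h at 10 μM, retinoic acid (10 μM) as positive control; neurite-bearing cells scored from images taken at 20× magnification.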

Data set [20] has as its target Histone deacetylase (Homo sapiens) (UniProt Q13547+O15379+Q9UBN7+Q92769+Q9UQL6+Q8WUI4+Q9BY41+Q96DB2+P56524+Q9UKV0+Q969S8). The data set is described as follows: Synergistic inhibition of HDAC in human SH-SY5Y cells assessed as increase in acetylation of alpha-tubulin incubated for 30 hrs in presence of verinostat by Western blot analysis. Type of data set: cell-based.

The subject of data set [21] is SH-SY5Y. The data set can be described thus: Synergistic neuroprotective activity against H2O2-induced cell death in human SH-SY5Y cells at 0.1 uM incubated for 24 hrs in presence of verinostat by MTS assay. Type of data set: functional, cell-based. A digest of the protocol: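 SH-SY5Y cells challenged 24 h with H2O2 (25 and 50 μM) in presence of compounds (0.1–10 μM), alone or as a two-compound combination; viability by MTS assay as % of control.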

Data set [22] has as its system Cerebellar granule neurone. The data set is described as follows: Neuroprotective activity against 6-OHDA-induced cell death in Wistar rat primary cerebellar granule neurons at 20 uM preincubated for 6 hrs followed by 6-OHDA addition and measured after 24 hrs in presence of in presence of 5 uM verinostat by MTT assay. Type of data set: functional, cell-based. The gist of the method: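 Primary differentiated cerebellar granule neurons challenged with 6-OHDA with or without test compound; viability assessed; mean ± SE of at least 3 experiments in quadruplicate, one-way ANOVA with Bonferroni post hoc test.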

By IC50 is commonly meant the point on the concentration scale where inhibition reaches its midpoint.

As to `O=C(CCCNC(=S)Nc1ccc2c(c1)C(=O)NC2=O)NO`, the concentration for half-maximal inhibition (IC50) in data set [1] was 9.85 µM; on Histone deacetylase 1 [2] it was 2.24 µM; in data set [3] it was 12.6 µM.

Regarding `O=C(CCCCNC(=S)Nc1ccc2c(c1)C(=O)NC2=O)NO`, the IC50 came to 4.11 µM in [1], 5.02 µM on Histone deacetylase 1 [2] and 14.7 µM in data set [3].

As for `O=C(CCNC(=S)Nc1ccc2c(c1)C(=O)NC2=O)NO`, the figures for the IC50 (in [1]; at Histone deacetylase 1 [2]; in data set [3]) were 20 µM, 3.75 µM and 18.1 µM, respectively.

With `O=C(CCCCCCC(=O)Nc1ccccc1)NO` [VORINOSTAT], the inhibition entry in data set [4] is “inactive”. Besides, the inhibition entry in [5] was “Active”. The Activity entry in the data set on SH-SY5Y [6] was “Toxic”. Also, the result in the data set on SH-SY5Y [7], in the data set with SH-SY5Y [8], in the data set with SH-SY5Y [9], in the data set on Microglia [10] and in the data set on Microglia [11] was Active. The result in the data set on Microglia [12] was inactive.

With `[Cl-].[Li+]`, the inhibition result in data set [13] is “Active”.

Regarding `O=C1NC(=O)c2ccccc21` [PHTHALIMIDE], the IC50 in [1] is 20.2 µM. Further, the inhibition result (at Histone deacetylase 1 [14]; in data set [15]; in [20]) was “inactive” throughout. The inhibition entry in data set [5] was “Active”. In addition, the outcome (in the data set on SH-SY5Y [16]; in the data set on SH-SY5Y [18]; with SH-SY5Y [19]; in the data set with Microglia [10]; in the data set on Microglia [11]; in [22]) was Active. In addition, the outcome in the data set with SH-SY5Y [17], in the data set with Microglia [12] and in the data set on SH-SY5Y [21] was inactive.

With `CC1=C(/C=C/C(C)=C/C=C/C(C)=C/C(=O)O)C(C)(C)CCC1`, the result with SH-SY5Y [16], in the data set on SH-SY5Y [17], in the data set on SH-SY5Y [18] and in the data set on SH-SY5Y [19] was Active.
